Assay results taken from ChEMBL document CHEMBL1177791, “Discovery of piperidin-4-yl-aminopyrimidines as HIV-1 reverse transcriptase inhibitors. N-benzyl derivatives with broad potency against resistant mutant viruses” (Bioorg Med Chem Lett, 2010).

What was measured:
[1] = target: Human immunodeficiency virus type 1 reverse transcriptase (Human immunodeficiency virus 1, UniProt Q72547); assay: Inhibition of wild type HIV1 reverse transcriptase by SPA heteropolymeric assay
In short: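 Recombinant RT, heteropolymeric assay of RNA-dependent DNA polymerase activity with biotinylated primer oligonucleotide and tritiated dNTP substrate; new DNA quantified by capturing biotinylated primer on streptavidin-coated SPA beads; IC50 reported.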

[2] = target: Human immunodeficiency virus type 1 reverse transcriptase (Human immunodeficiency virus 1, UniProt Q72547, K103N/Y181C); assay: Inhibition of HIV1 reverse transcriptase K103N/Y181C double mutant by SPA heteropolymeric assay
In short: (§1)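 Recombinant mutant RT, heteropolymeric assay of RNA-dependent DNA polymerase activity. Uses a biotinylated primer oligonucleotide and tritiated dNTP substrate. Newly synthesized DNA is captured via the biotinylated primer on streptavidin-coated scintillation proximity beads and counted. Reported as IC50.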

[3] = target: Human immunodeficiency virus type 1 reverse transcriptase (Human immunodeficiency virus 1, UniProt Q72547, Y188L); assay: Inhibition of HIV1 reverse transcriptase Y188L mutant by SPA heteropolymeric assay; in short: as §1
[4] = system: Human immunodeficiency virus 1; assay: Antiviral activity against HIV1 infected in human MT4 cells assessed as reduction in virus-induced cytopathic effect; assay type: functional, organism-based; conditions: Human immunodeficiency virus 1, MT4
[5] = system: Human immunodeficiency virus 1; assay: Antiviral activity against HIV1 expressing reverse transcriptase K103N/Y181C double mutant infected in human MT4 cells assessed as reduction in virus-induced cytopathic effect; assay type: functional, organism-based; conditions: Human immunodeficiency virus 1, MT4
In short: (§2)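 Compound incubated with HIV-1-infected MT4 cells in medium containing 10% fetal bovine serum. Read-out was reduction of viral cytopathic effect on the cells, reported as EC50.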

[6] = system: Human immunodeficiency virus 1; assay: Antiviral activity against HIV1 expressing reverse transcriptase Y188L mutant infected in human MT4 cells assessed as reduction in virus-induced cytopathic effect; assay type: functional, organism-based; conditions: Human immunodeficiency virus 1, MT4; in short: as §2
[7] = system: Human immunodeficiency virus 1; assay: Antiviral activity against wild type HIV1 infected in human MT4 cells assessed as reduction in virus-induced cytopathic effect in presence of 40 % human serum; assay type: functional, organism-based; conditions: Human immunodeficiency virus 1, MT4
[8] = system: Human immunodeficiency virus 1; assay: Antiviral activity against HIV1 expressing reverse transcriptase K103N/L100I double mutant infected in human MT4 cells assessed as reduction in virus-induced cytopathic effect; assay type: functional, organism-based; conditions: Human immunodeficiency virus 1, MT4; in short: as §2
[9] = system: Human immunodeficiency virus 1; assay: Antiviral activity against HIV1 expressing reverse transcriptase G190A mutant infected in human MT4 cells assessed as reduction in virus-induced cytopathic effect; assay type: functional, organism-based; conditions: Human immunodeficiency virus 1, MT4; in short: as §2
[10] = system: Human immunodeficiency virus 1; assay: Antiviral activity against wild type HIV1 infected in human MT4 cells assessed as reduction in virus-induced cytopathic effect in presence of 10 % fetal bovine serum; assay type: functional, organism-based; conditions: Human immunodeficiency virus 1, MT4
[11] = system: Human immunodeficiency virus 1; assay: Antiviral activity against HIV1 expressing reverse transcriptase V106A mutant infected in human MT4 cells assessed as reduction in virus-induced cytopathic effect; assay type: functional, organism-based; conditions: Human immunodeficiency virus 1, MT4; in short: as §2

| SMILES | IC50 [1] | IC50 [2] | IC50 [3] | IC50 [4] | IC50 [5] | IC50 [6] | IC50 [7] | IC50 [8] | IC50 [9] | IC50 [10] | IC50 [11] |
| --- | --- | --- | --- | --- | --- | --- | --- | --- | --- | --- | --- |
| Cc1cc(C#N)cc(C)c1Oc1nc(NC2CCN(Cc3cccc(C#N)c3)CC2)ncc1Br | 23 nM | 27 nM | 37 nM | – | – | – | – | – | – | – | – |
| Cc1cc(C#N)cc(C)c1Oc1nc(NC2CCN(Cc3ccc(S(C)(=O)=O)cc3)CC2)ncc1Br | 28 nM | 14 nM | 28 nM | 5.2 nM | 35.7 nM | < 1.2 nM | – | – | – | – | – |
| Cc1cc(C#N)cc(C)c1Oc1nc(NC2CCN(Cc3ccc(C#N)cc3Cl)CC2)ncc1Br | 146 nM | 159 nM | – | 17.6 nM | 67.4 nM | 11.6 nM | – | – | – | – | – |
| Cc1cc(C#N)cc(C)c1Oc1nc(Nc2ccc(C#N)cc2)nc(N)c1Br [ETRAVIRINE] | – | – | – | – | – | 3.1 nM | 25.9 nM | 9.5 nM | 1.1 nM | – | – |
| Cc1cc(C#N)cc(C)c1Oc1nc(NC2CCN(Cc3ccccc3)CC2)ncc1Br | 19 nM | 15 nM | 70 nM | 6.5 nM | > 100 nM | 9.1 nM | – | – | – | – | – |
| Cc1cc(C#N)cc(C)c1Oc1nc(NC2CCN(c3ccccc3)C2)ncc1Br (centres undefined) | 67 nM | > 1000 nM | 718 nM | – | – | – | – | – | – | – | – |
| Cc1cc(C#N)cc(C)c1Oc1ccnc(NC2CCN(Cc3ccc(S(N)(=O)=O)cc3Cl)CC2)n1 | 84 nM | 25 nM | 105 nM | 4.4 nM | 21.4 nM | 1.4 nM | – | – | – | – | – |
| Cc1cc(C#N)cc(C)c1Oc1ccnc(NC2CCN(Cc3ccc(S(C)(=O)=O)cc3Cl)CC2)n1 | 22 nM | 30 nM | 263 nM | 24.6 nM | 67.2 nM | 46.5 nM | – | – | – | – | – |
| Cc1cc(C#N)cc(C)c1Oc1nc(NC2CCN(Cc3ccc(S(C)(=O)=O)cc3Cl)CC2)ncc1Br | 45 nM | 28 nM | 216 nM | 6.1 nM | 7.3 nM | 2.8 nM | 48.7 nM | 5.9 nM | 1.8 nM | 6.1 nM | 2 nM |
| Cc1cc(C#N)cc(C)c1Oc1ccnc(NC2CCN(Cc3ccccc3)CC2)n1 | 87 nM | 216 nM | 372 nM | 3.3 nM | > 100 nM | 43.6 nM | – | – | – | – | – |
| Cc1cc(C#N)cc(C)c1Oc1nc(NC2CCN(Cc3ccc(C(=O)O)cc3Cl)CC2)ncc1Br | 32 nM | 28 nM | 86 nM | 3.9 nM | 74.2 nM | – | – | – | – | – | – |
| Cc1cc(C#N)cc(C)c1Oc1nc(NC2CCN(c3ccccc3)CC2)ncc1Br | 192 nM | 112 nM | 334 nM | – | – | – | – | – | – | – | – |
| Cc1cc(C#N)cc(C)c1Oc1nc(NC2CCN(Cc3ccc(C#N)cc3)CC2)ncc1Br | 21 nM | 18 nM | 41 nM | – | – | – | – | – | – | – | – |
| O=C1Nc2ccc(Cl)cc2[C@@](C#CC2CC2)(C(F)(F)F)O1 [EFAVIRENZ] | – | – | – | – | – | > 1000 nM | – | > 500 nM | 6 nM | – | 5.7 nM |
| Cc1cc(C#N)cc(C)c1Oc1nc(NC2CCN(Cc3cccc(Cl)c3)CC2)ncc1Br | 241 nM | 229 nM | – | – | – | – | – | – | – | – | – |
| Cc1cc(C#N)cc(C)c1Oc1ccnc(NC2CCN(Cc3ccc(S(C)(=O)=O)cc3)CC2)n1 | 34 nM | 50 nM | 72 nM | – | 20.2 nM | 16.9 nM | – | – | – | – | – |
| Cc1cc(C#N)cc(C)c1Oc1nc(NC2CCN(Cc3ccc(S(N)(=O)=O)cc3Cl)CC2)ncc1Br | 90 nM | 21 nM | 208 nM | 9.9 nM | 18.9 nM | 3.2 nM | 61.5 nM | 9.1 nM | 6 nM | 9.9 nM | 2.3 nM |
| Cc1cc(C#N)cc(C)c1Oc1nc(NC2CCN(Cc3ccc(Cl)cc3)CC2)ncc1Br | 152 nM | 129 nM | 793 nM | – | – | – | – | – | – | – | – |
| Cc1cc(C#N)cc(C)c1Oc1nc(NC2CCN(Cc3ccccc3C#N)CC2)ncc1Br | 29 nM | 62 nM | 43 nM | – | – | – | – | – | – | – | – |
| Cc1cc(C#N)cc(C)c1Oc1nc(NC2CCN(Cc3ccc(C(N)=O)cc3Cl)CC2)ncc1Br | 131 nM | 69 nM | 519 nM | 41.5 nM | 52.7 nM | 30.2 nM | – | – | – | – | – |
| Cc1cc(C#N)cc(C)c1Oc1ccnc(NCCC(=O)Nc2ccc(S(N)(=O)=O)cc2Cl)n1 | 900 nM | > 1000 nM | > 10000 nM | – | – | – | – | – | – | – | – |
